In ChEMBL document CHEMBL1123730, “Synthesis and pharmacological evaluation of a new class of 2-(2-aminothiazol-4-yl)-2-hydrazonoacetamido cephalosporins” (J Med Chem, 1987):
Values after ≈ are worked out from the molar mass of the structure shown.

Experiments:
[1] = system: Sarcina; assay: Geometrical average of minimum bactericidal concentration was determined in isosensitest broth against Sarcina; assay type: functional
[2] = Distribution (50 mg/kg) was determined in liver 60 min after intramuscular administration; assay type: ADME, organism-based; conditions: im, read-out: Tissue distribution
Method in brief: (§1)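 Wistar rats (200-250 g, groups of five) given 50 mg/kg in sterile water iv or im; killed at set times, lung, liver and kidney homogenized in 0.1 M pH 7.3 phosphate buffer (tissue:buffer 1:5). Drug assayed by agar diffusion on Nutrient Agar with E. coli ATCC 10536 (37 °C, 18 h); standards in phosphate buffer; detection limit 0.5 μg/mL; mean ± SEM.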

[3] = system: Proteus; assay: Geometrical average of minimum inhibitory concentration was determined in isosensitest broth against Proteus; assay type: functional, Proteus sp.
[4] = system: Salmonella typhimurium; assay: In vivo protective dose was determined in infected swiss mice (120/strain) infected ip with Salmonella Typhimurium T.O. with an inoculum size-0.5 mL of 10 E6 CFU/mL of suspension. Activity in range of 5.47-15.81; assay type: functional, Salmonella enterica subsp. enterica serovar Typhimurium; conditions: Salmonella enterica
[5] = system: Enterobacter; assay: Geometrical average of minimum bactericidal concentration was determined in isosensitest broth against Enterobacter; assay type: functional
[6] = system: Klebsiella; assay: Geometrical average of minimum inhibitory concentration was determined in isosensitest broth against Klebsiella; assay type: functional
[7] = Distribution (50 mg/kg) was determined in lung 30 min after intramuscular administration; assay type: ADME, organism-based; conditions: im, read-out: Tissue distribution; method in brief: as §1
[8] = system: Streptococcus; assay: Geometrical average of minimum bactericidal concentration was determined in isosensitest broth against Streptococcus; assay type: functional
[9] = system: Serratia; assay: Geometrical average of minimum inhibitory concentration was determined in isosensitest broth against Serratia; assay type: functional
[10] = Distribution (50 mg/kg) was determined in lung 15 min after intramuscular administration; assay type: ADME, organism-based; conditions: im, read-out: Tissue distribution; method in brief: as §1
[11] = Distribution (50 mg/kg) was determined in liver 5 min after intravenous administration; assay type: ADME, organism-based; conditions: read-out: Tissue distribution; method in brief: as §1
[12] = Serum level was determined at 120 min after intramuscular administration of 50 mg/kg in rats; assay type: ADME, organism-based; set-up: dose 50 mg/kg, route intramuscular; conditions: rat, im, read-out: Serum level
Method in brief: (§2)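 Dose 50 mg/kg in sterile water, iv or im, to Wistar rats 200-250 g, five per time point; killed at set intervals, blood centrifuged for serum. Antibiotic measured by agar diffusion on Nutrient Agar with E. coli ATCC 10536 (37 °C, 18 h), standards diluted in serum; detection limit 1 μg/mL. Mean ± SEM of five rats.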

[13] = Distribution (50 mg/kg) was determined in kidney 5 min after intramuscular administration; assay type: ADME, organism-based; conditions: im, read-out: Tissue distribution; method in brief: as §1
[14] = Distribution (50 mg/kg) was determined in lung 5 min after intramuscular administration; assay type: ADME, organism-based; conditions: im, read-out: Tissue distribution; method in brief: as §1
[15] = system: Alcaligenes; assay: Geometrical average of minimum bactericidal concentration was determined in isosensitest broth against Alcaligenes; assay type: functional
[16] = Distribution (50 mg/kg) was determined in liver 120 min after intravenous administration; assay type: ADME, organism-based; conditions: read-out: Tissue distribution; method in brief: as §1
[17] = system: Salmonella; assay: Geometrical average of minimum inhibitory concentration was determined in isosensitest broth against Salmonella; assay type: functional
[18] = Geometrical average of minimum inhibitory concentration was determined in isosensitest broth against gram-positive strains.; assay type: functional
[19] = system: Klebsiella pneumoniae; assay: Minimum inhibitory concentration against Klebsiella pneumoniae 102; assay type: functional
[20] = system: Alcaligenes; assay: Geometrical average of minimum inhibitory concentration was determined in isosensitest broth against Alcaligenes; assay type: functional
[21] = Distribution (50 mg/kg) was determined in kidney 15 min after intravenous administration; assay type: ADME, organism-based; conditions: read-out: Tissue distribution; method in brief: as §1
[22] = Distribution (50 mg/kg) was determined in kidney 30 min after intramuscular administration; assay type: ADME, organism-based; conditions: im, read-out: Tissue distribution; method in brief: as §1
[23] = Distribution (50 mg/kg) was determined in kidney 5 min after intravenous administration; assay type: ADME, organism-based; conditions: read-out: Tissue distribution; method in brief: as §1
[24] = Serum level was determined at 5 min after an intravenous administration of 50 mg/kg in rats; assay type: ADME, organism-based; set-up: dose 50 mg/kg, route intravenous; conditions: rat, read-out: Serum level; method in brief: as §2
[25] = system: Klebsiella pneumoniae; assay: In vivo protective dose was determined in infected swiss mice (120/strain) infected ip with Klebsiella pneumoniae 102 with an inoculum size-0.5 mL of 10 E5 CFU/mL of suspension. Activity in range of 10.47-22.94
[26] = Distribution (50 mg/kg) was determined in kidney 15 min after intramuscular administration; assay type: ADME, organism-based; conditions: im, read-out: Tissue distribution; method in brief: as §1
[27] = Distribution (50 mg/kg) was determined in lung 15 min after intravenous administration; assay type: ADME, organism-based; conditions: read-out: Tissue distribution; method in brief: as §1
[28] = Distribution (50 mg/kg) was determined in kidney 30 min after intravenous administration; assay type: ADME, organism-based; conditions: read-out: Tissue distribution; method in brief: as §1

Cn1nnnc1SCC1=C(C(=O)O)N2C(=O)[C@@H](NC(=O)/C(=N/N)c3csc(N)n3)[C@H]2SC1
MBC [1]: 2.21 µg/mL (≈ 4.45 µM) | concentration at 1 h [2]: 15100 ng/g | MIC [3]: 1.08 µg/mL (≈ 2.17 µM) | ED50 [4]: 9.3 mg/kg | MBC [5]: 3.12 µg/mL (≈ 6.28 µM) | MIC [6]: 1.17 µg/mL (≈ 2.36 µM) | concentration at 0.5 h [7]: 12200 ng/g | MBC [8]: 70.7 µg/mL (≈ 142 µM) | MIC [9]: 1.75 µg/mL (≈ 3.52 µM) | concentration at 0.25 h [10]: 10700 ng/g | concentration at 5 min [11]: 43200 ng/g | concentration at 2 h [12]: 32.9 µg/mL | concentration at 5 min [13]: 6420 ng/g | concentration at 5 min [14]: ≤ 5000 ng/g | MBC [15]: 12.5 µg/mL (≈ 25.2 µM) | concentration at 2 h [16]: ≤ 5000 ng/g | MIC [17]: 0.86 µg/mL (≈ 1.73 µM) | MIC [18]: 4.95 µg/mL (≈ 9.97 µM) | MIC [19]: 1.56 µg/mL (≈ 3.14 µM) | MIC [20]: 8.83 µg/mL (≈ 17.8 µM) | concentration at 0.25 h [21]: 50600 ng/g | concentration at 0.5 h [22]: 36200 ng/g | concentration at 5 min [23]: 107000 ng/g | concentration at 5 min [24]: 231 µg/mL | ED50 [25]: 15.5 mg/kg | concentration at 0.25 h [26]: 25100 ng/g | concentration at 0.25 h [27]: 17500 ng/g | concentration at 0.5 h [28]: 19600 ng/g
